Our source for the IC50 values is ChEMBL document CHEMBL3091306, “Synthesis, docking and pharmacological evaluation of novel homo- and hetero-bis 3-piperazinylpropylindole derivatives at SERT and 5-HT1A receptor” (Bioorg Med Chem, 2013).

SMILES strings stand for the structures.

The target of assay [1] is T1, 5-hydroxytryptamine receptor 1A (Homo sapiens, UniProt P08908).
T1 sequence (P08908 whole entry): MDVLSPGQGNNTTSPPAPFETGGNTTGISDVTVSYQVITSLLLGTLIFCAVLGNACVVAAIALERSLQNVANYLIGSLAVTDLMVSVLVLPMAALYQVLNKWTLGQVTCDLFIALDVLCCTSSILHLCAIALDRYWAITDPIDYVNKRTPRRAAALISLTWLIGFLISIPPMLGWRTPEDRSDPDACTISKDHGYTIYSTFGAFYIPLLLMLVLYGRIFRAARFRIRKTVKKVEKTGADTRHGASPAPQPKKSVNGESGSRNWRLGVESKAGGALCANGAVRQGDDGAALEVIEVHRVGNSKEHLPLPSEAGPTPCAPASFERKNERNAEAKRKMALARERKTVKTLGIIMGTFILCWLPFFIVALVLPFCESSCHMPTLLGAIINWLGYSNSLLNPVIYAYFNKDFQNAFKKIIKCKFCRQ
Description: Displacement of [3H]8-OH-DPAT from human 5-HT1A receptor expressed in HEK293 cells. The class given is cell-based. In general terms: Loss of bound radioactivity is the signal in a displacement assay; it reports binding, not function.

The target of assay [2] is Sodium-dependent serotonin transporter (Rattus norvegicus, UniProt P31652). The assay can be described thus: Displacement of [3H]paroxetine from SERT in rat cortical membranes after 6 mins by liquid scintillation counting. The class given is cell membranes. The essentials:
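Rat cortical membranes (0.35 mg original wet weight) incubated with 0.2 nM [3H]paroxetine and test compound at 10^-11–10^-4 M in 50 mM Tris–HCl pH 7.7 with 150 mM NaCl, 5 mM KCl, 1.0 ml, 6 min at 25 °C; stopped by rapid filtration through polyethyleneimine-soaked GF/B filters, ice-cold buffer washes.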

Chain of Sodium-dependent serotonin transporter (P31652 whole entry): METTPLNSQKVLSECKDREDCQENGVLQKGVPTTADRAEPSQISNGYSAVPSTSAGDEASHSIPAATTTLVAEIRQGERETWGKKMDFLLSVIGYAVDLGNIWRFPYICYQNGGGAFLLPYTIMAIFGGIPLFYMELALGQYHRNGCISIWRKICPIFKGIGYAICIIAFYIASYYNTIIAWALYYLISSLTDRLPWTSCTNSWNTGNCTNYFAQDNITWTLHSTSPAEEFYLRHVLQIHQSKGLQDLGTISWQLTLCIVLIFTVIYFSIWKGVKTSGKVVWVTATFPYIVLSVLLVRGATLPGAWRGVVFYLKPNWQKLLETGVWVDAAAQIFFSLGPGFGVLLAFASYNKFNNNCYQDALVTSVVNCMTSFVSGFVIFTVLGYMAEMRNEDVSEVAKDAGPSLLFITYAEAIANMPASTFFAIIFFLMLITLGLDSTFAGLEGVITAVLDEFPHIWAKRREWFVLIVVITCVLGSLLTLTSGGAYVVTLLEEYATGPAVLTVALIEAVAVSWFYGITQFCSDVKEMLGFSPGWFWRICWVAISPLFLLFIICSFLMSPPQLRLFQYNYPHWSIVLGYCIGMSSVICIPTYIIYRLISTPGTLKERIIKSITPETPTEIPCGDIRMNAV

`Fc1ccc2[nH]cc(CCCN3CCN(CCCc4c[nH]c5ccccc45)CC3)c2c1`: the IC50 – broadly, the concentration that gives 50% inhibition – is 16 nM in assay [1] and 26 nM in assay [2].

As for `COc1ccc2[nH]cc(CCCN3CCN(CCCc4c[nH]c5ccc(F)cc45)CC3)c2c1`, the IC50 in assay [1] worked out at 7200 nM; in assay [2], 14 nM.

For the molecule `COc1ccc2[nH]cc(CCCN3CCN(CCCc4c[nH]c5ccccc45)CC3)c2c1`, the IC50 in assay [1] stood at 4500 nM; in assay [2], 43 nM.

Consider `Fc1ccc2[nH]cc(CCCN3CCN(CCCc4c[nH]c5ccc(Br)cc45)CC3)c2c1`, for which the IC50 was found to be 4900 nM in assay [1] and 61 nM in assay [2].

Turning to `COc1ccc2[nH]cc(CCCN3CCN(CCCc4c[nH]c5ccc(Br)cc45)CC3)c2c1`, the figures for the IC50 in assay [1] and in assay [2] were 128 nM and 39 nM, respectively.

Take `c1ccc2c(CCCN3CCN(CCCc4c[nH]c5ccccc45)CC3)c[nH]c2c1`: the IC50 in assay [1] was 2700 nM; in assay [2], 37 nM.

Regarding `Fc1ccc2[nH]cc(CCCN3CCN(CCCc4c[nH]c5ccc(F)cc45)CC3)c2c1`, the IC50 in assay [1] is 5700 nM; in assay [2], 13 nM.

As for `COc1ccc2[nH]cc(CCCN3CCN(CCCc4c[nH]c5ccc(OC)cc45)CC3)c2c1`, the IC50 in assay [1] turned out to be 599 nM; in assay [2] it was 98 nM.

Regarding `Brc1ccc2[nH]cc(CCCN3CCN(CCCc4c[nH]c5ccc(Br)cc45)CC3)c2c1`, the figures for the IC50 in assay [1] and in assay [2] were 1200 nM and 87 nM, respectively.

For `Brc1ccc2[nH]cc(CCCN3CCN(CCCc4c[nH]c5ccccc45)CC3)c2c1`, the values for the IC50 in assay [1] and in assay [2] were 15 nM and 137 nM, respectively.
